Test results from ChEMBL document CHEMBL4359813, “Synthesis and antimycobacterial activity of imidazo[1,2-b][1,2,4,5]tetrazines” (2019).
Converted amounts (≈) assume the structure as drawn. The source made the active and inactive calls. The rule behind the calls is not given here.

Experiments:
[1] = system: Mycolicibacterium smegmatis; test: Antimycobacterial activity against Mycobacterium smegmatis atR10 assessed as decrease in drug resistance development at 10 nmol/disc after 2 to 3 days by paper disc method; format: functional, organism-based
How it was run: (§1)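 Mutant M. smegmatis strains were grown in Middlebrook 7H9/OADC/Tween/glycerol to OD600 1.2. Cultures were diluted 1:9:10 (culture:water:M290) and overlaid on M290 agar. Commercial or impregnated paper discs were applied and plates incubated 2–3 days at 37 °C. Inhibition halos were measured to 1 mm, run in triplicate, mean ± SD.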

[2] = system: Mycolicibacterium smegmatis; test: Antimycobacterial activity against Mycobacterium smegmatis atR17 assessed as decrease in drug resistance at 10 nmol/disc after 2 to 3 days by paper disc method; format: functional, organism-based; how it was run: as §1
[3] = system: Mycolicibacterium smegmatis MC2 155; test: Inhibition of STPK in Mycobacterium smegmatis MC2 155 expressing aminoglycoside phophotransferase-8 assessed as growth inhibition at 50 nmol/disk after 18 hrs in presence of kanamycin by paper disk method
[4] = system: Mycobacterium tuberculosis; test: Antimycobacterial activity against Mycobacterium tuberculosis H37Rv in liquid medium; format: functional
How it was run: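 M. tuberculosis H37Rv; MIC determined in liquid medium on the automated Bactec MGIT 960 system.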

[5] = system: Mycolicibacterium smegmatis; test: Antimycobacterial activity against Mycobacterium smegmatis atR9 assessed as decrease in drug resistance development at 200 nmol/disc after 2 to 3 days by paper disc method; format: functional, organism-based
How it was run: (§2)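 Drug-resistant M. smegmatis mc2 155 mutants, isolated on M290 agar with 3.5-4× MIC of compound and resistance re-confirmed, grown in Middlebrook 7H9 (OADC, 0.1% Tween-80, 0.4% glycerol) to OD600 1.2. Diluted 1:9:10 culture:water:M290 and poured as top layer on M290 agar. Impregnated paper discs applied; 37 °C for 2–3 days. Halos measured to nearest 1 mm; triplicates, mean ± SD versus control strain.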

[6] = system: Mycolicibacterium smegmatis; test: Antimycobacterial activity against Mycobacterium smegmatis atR11 in liquid medium after 48 hrs by two-fold serial dilution method; format: functional; conditions: atR11, 48 h
How it was run: (§3)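 M. smegmatis resistant mutants were isolated on M290 agar containing 3.5-4× MIC of the test compound at 30°C and resistance was reconfirmed. MIC was then run in Lemco-Tw broth (Tween-80 0.05%). An overnight culture was diluted 1:200, and two-fold serial dilutions in DMSO were added. Plates were incubated at 37°C and 250 rpm for 48 h. MIC was read as the lowest concentration with no visible growth.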

[7] = system: Mycolicibacterium smegmatis; test: Antimycobacterial activity against Mycobacterium smegmatis atR10 in liquid medium after 48 hrs by two-fold serial dilution method; format: functional; conditions: atR10, 48 h; how it was run: as §3
[8] = system: Mycolicibacterium smegmatis; test: Antimycobacterial activity against Mycobacterium smegmatis MC2 155 in liquid medium after 48 hrs by two-fold serial dilution method; format: functional; conditions: MC2 155, 48 h
How it was run: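 M. smegmatis mc2 155 grown overnight in Lemco-Tw broth, diluted 1:200 in fresh broth. […] Top wells could carry 4% DMSO. Incubated 48 h at 37 °C with shaking at 250 rpm. MIC is the lowest concentration with no visible growth.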

[9] = system: Mycolicibacterium smegmatis; test: Antimycobacterial activity against Mycobacterium smegmatis atR33 in liquid medium after 48 hrs by two-fold serial dilution method; format: functional; conditions: atR33, 48 h; how it was run: as §3
[10] = system: Mycolicibacterium smegmatis; test: Antimycobacterial activity against Mycobacterium smegmatis atR17 assessed as decrease in drug resistance development at 200 nmol/disc after 2 to 3 days by paper disc method; format: functional, organism-based; how it was run: as §1
[11] = system: Mycolicibacterium smegmatis; test: Antimycobacterial activity against Mycobacterium smegmatis atR2 in liquid medium after 48 hrs by two-fold serial dilution method; format: functional; conditions: atR2, 48 h; how it was run: as §3
[12] = system: Mycolicibacterium smegmatis; test: Antimycobacterial activity against Mycobacterium smegmatis atR14 in liquid medium after 48 hrs by two-fold serial dilution method; format: functional; conditions: atR14, 48 h; how it was run: as §3
[13] = system: Mycolicibacterium smegmatis; test: Antimycobacterial activity against Mycobacterium smegmatis MC2 155 in solid medium by two-fold serial dilution method; format: functional
How it was run: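 M290 soybean-casein agar plates carried two-fold compound dilutions, 8–64 or 8–128 µg/ml, some with extra 20 or 25 µg/ml plates.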

[14] = system: Mycolicibacterium smegmatis; test: Antimycobacterial activity against Mycobacterium smegmatis atR37 in liquid medium after 48 hrs by two-fold serial dilution method; format: functional; conditions: atR37, 48 h; how it was run: as §3
[15] = system: Mycolicibacterium smegmatis; test: Antimycobacterial activity against Mycobacterium smegmatis atR8 assessed as decrease in drug resistance development at 200 nmol/disc after 2 to 3 days by paper disc method; format: functional, organism-based; how it was run: as §2
[16] = system: Mycolicibacterium smegmatis; test: Antimycobacterial activity against Mycobacterium smegmatis atR1 in liquid medium after 48 hrs by two-fold serial dilution method; format: functional; conditions: atR1, 48 h; how it was run: as §3
[17] = system: Mycolicibacterium smegmatis; test: Antimycobacterial activity against Mycobacterium smegmatis atR10 assessed as decrease in drug resistance development at 200 nmol/disc after 2 to 3 days by paper disc method; format: functional, organism-based; how it was run: as §1
[18] = system: Mycolicibacterium smegmatis; test: Antimycobacterial activity against Mycobacterium smegmatis atR9 in liquid medium after 48 hrs by two-fold serial dilution method; format: functional; conditions: atR9, 48 h; how it was run: as §3
[19] = system: Mycolicibacterium smegmatis; test: Antimycobacterial activity against Mycobacterium smegmatis atR8 in liquid medium after 48 hrs by two-fold serial dilution method; format: functional; conditions: atR8, 48 h; how it was run: as §3
[20] = system: Mycolicibacterium smegmatis; test: Antimycobacterial activity against Mycobacterium smegmatis atR40 in liquid medium after 48 hrs by two-fold serial dilution method; format: functional; conditions: atR40, 48 h; how it was run: as §3
[21] = system: Mycolicibacterium smegmatis; test: Antimycobacterial activity against Mycobacterium smegmatis atR19 in liquid medium after 48 hrs by two-fold serial dilution method; format: functional; conditions: atR19, 48 h; how it was run: as §3
[22] = system: Mycolicibacterium smegmatis; test: Antimycobacterial activity against Mycobacterium smegmatis atR17 in liquid medium after 48 hrs by two-fold serial dilution method; format: functional; conditions: atR17, 48 h; how it was run: as §3
[23] = system: Mycolicibacterium smegmatis; test: Antimycobacterial activity against Mycobacterium smegmatis atR37 assessed as decrease in drug resistance development at 300 nmol/disc after 2 to 3 days by paper disc method; format: functional, organism-based; how it was run: as §2
[24] = system: Mycolicibacterium smegmatis; test: Antimycobacterial activity against Mycobacterium smegmatis atR17 assessed as decrease in drug resistance development at 300 nmol/disc after 2 to 3 days by paper disc method; format: functional, organism-based; how it was run: as §1
[25] = system: Mycolicibacterium smegmatis; test: Antimycobacterial activity against Mycobacterium smegmatis atR10 assessed as decrease in drug resistance development at 300 nmol/disc after 2 to 3 days by paper disc method; format: functional, organism-based; how it was run: as §1
[26] = system: Mycolicibacterium smegmatis MC2 155; test: Inhibition of STPK in Mycobacterium smegmatis MC2 155 expressing aminoglycoside phophotransferase-8 assessed as growth inhibition at 100 nmol/disk after 18 hrs in presence of kanamycin by paper disk method
[27] = system: Mycolicibacterium smegmatis; test: Antimycobacterial activity against Mycobacterium smegmatis atR14 assessed as decrease in drug resistance development at 300 nmol/disc after 2 to 3 days by paper disc method; format: functional, organism-based; how it was run: as §1
[28] = system: Mycolicibacterium smegmatis; test: Antimycobacterial activity against Mycobacterium smegmatis atR33 assessed as decrease in drug resistance development at 300 nmol/disc after 2 to 3 days by paper disc method; format: functional, organism-based; how it was run: as §1
[29] = system: Mycolicibacterium smegmatis; test: Antimycobacterial activity against Mycobacterium smegmatis atR8 assessed as decrease in drug resistance development at 300 nmol/disc after 2 to 3 days by paper disc method; format: functional, organism-based; how it was run: as §2
[30] = system: Mycolicibacterium smegmatis; test: Antimycobacterial activity against Mycobacterium smegmatis atR40 assessed as decrease in drug resistance development at 300 nmol/disc after 2 to 3 days by paper disc method; format: functional, organism-based; how it was run: as §2
[31] = system: Mycolicibacterium smegmatis; test: Antimycobacterial activity against Mycobacterium smegmatis atR11 assessed as decrease in drug resistance development at 300 nmol/disc after 2 to 3 days by paper disc method; format: functional, organism-based; how it was run: as §1
[32] = system: Mycolicibacterium smegmatis; test: Antimycobacterial activity against Mycobacterium smegmatis atR1 assessed as decrease in drug resistance development at 300 nmol/disc after 2 to 3 days by paper disc method; format: functional, organism-based; how it was run: as §1
[33] = system: Mycolicibacterium smegmatis; test: Antimycobacterial activity against Mycobacterium smegmatis atR19 assessed as decrease in drug resistance development at 300 nmol/disc after 2 to 3 days by paper disc method; format: functional, organism-based; how it was run: as §1
[34] = system: Mycolicibacterium smegmatis; test: Antimycobacterial activity against Mycobacterium smegmatis atR2 assessed as decrease in drug resistance development at 300 nmol/disc after 2 to 3 days by paper disc method; format: functional, organism-based; how it was run: as §1

SMILES: O=C1c2c(O)ccc(O)c2C(=O)c2c(NCCNCCO)ccc(NCCNCCO)c21
- Activity [1]: inactive
- Activity [2]: inactive

SMILES: CCCCCCCNc1nnc2ncc(Sc3ccccc3)n2n1
- inhibition zone (IZ) [3]: 12 mm

SMILES: c1cn(-c2nnc3nccn3n2)cn1
- MIC [4]: 134 µM (≈ 25 µg/mL)
- Activity [5]: inactive
- MIC [6]: 32 mg/L (≈ 171 µM)
- MIC [7]: 32 mg/L (≈ 171 µM)
- MIC [8]: 171 µM (≈ 32 µg/mL)
- MIC [9]: 32 mg/L (≈ 171 µM)
- Activity [10]: inactive
- MIC [11]: 32 mg/L (≈ 171 µM)
- MIC [12]: 32 mg/L (≈ 171 µM)
- MIC [13]: 134 µM (≈ 25 µg/mL)
- inhibition zone (IZ) [3]: 12.8 mm
- MIC [14]: 32 mg/L (≈ 171 µM)
- Activity [15]: inactive
- MIC [16]: 32 mg/L (≈ 171 µM)
- Activity [17]: inactive
- MIC [18]: 32 mg/L (≈ 171 µM)
- MIC [19]: 32 mg/L (≈ 171 µM)
- MIC [20]: 32 mg/L (≈ 171 µM)
- MIC [21]: 32 mg/L (≈ 171 µM)
- MIC [22]: 32 mg/L (≈ 171 µM)

SMILES: Cc1cc(C)n(-c2nnc3ncc(SCc4ccccc4)n3n2)n1
- MIC [4]: 3 µM (≈ 1.01 µg/mL)
- Activity [23]: inactive
- Activity [24]: inactive
- MIC [6]: > 64 mg/L
- MIC [7]: > 64 mg/L
- Activity [25]: inactive
- inhibition zone (IZ) [26]: 13.7 mm
- MIC [8]: 94.8 µM (≈ 32 µg/mL)
- Activity [27]: inactive
- MIC [9]: > 64 mg/L
- Activity [28]: inactive
- Activity [29]: inactive
- Activity [30]: inactive
- Activity [31]: inactive
- MIC [11]: > 64 mg/L
- MIC [12]: > 64 mg/L
- MIC [13]: 59.3 µM (≈ 20 µg/mL)
- MIC [14]: > 64 mg/L
- Activity [32]: inactive
- MIC [16]: > 64 mg/L
- MIC [18]: > 64 mg/L
- MIC [19]: > 64 mg/L
- MIC [20]: > 64 mg/L
- MIC [21]: > 64 mg/L
- MIC [22]: > 64 mg/L
- Activity [33]: inactive
- Activity [34]: inactive

SMILES: COc1ccc(OC)c(Sc2cnc3nnc(-n4nc(C)cc4C)nn23)c1
- inhibition zone (IZ) [26]: 9.3 mm
